Measurements: article PMC5055850 (Bioorganic & medicinal chemistry, 2016)
Like-named read-outs stand apart in the source and are kept apart here.

Legend:
Assay type in all cases: cell-based
[1] = test system: human polymorphonuclear neutrophils (hPMN); assay: Ca2+ flux assay in human neutrophils; conditions: for EC50: Homo sapiens, Polymorphonuclear neutrophil, read-out: hPMN EC50
Outline: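 Neutrophils from healthy donors' blood, purified by dextran sedimentation, Histopaque 1077 gradient and hypotonic red-cell lysis (>95% pure, >98% viable). Cells in HBSS− with 10 mM HEPES were loaded with Fluo-4 AM (1.25 µg/mL final) for 30 min at 37 °C, then plated at 2 × 10^5 cells/well. Fluorescence (485/538 nm) read every 5 s for 240 s at room temperature. Peak change normalized to 5 nM fMLF. EC50 from 5–6-point nonlinear regression, three experiments.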

[2] = target: T1, FPR1 (Homo sapiens, UniProt P21462); assay: Ca2+ flux assay in FPR1-HL60 cells; conditions: for Emax: read-out: FPR1-HL60 Efficacy
T1 sequence (P21462 1-350): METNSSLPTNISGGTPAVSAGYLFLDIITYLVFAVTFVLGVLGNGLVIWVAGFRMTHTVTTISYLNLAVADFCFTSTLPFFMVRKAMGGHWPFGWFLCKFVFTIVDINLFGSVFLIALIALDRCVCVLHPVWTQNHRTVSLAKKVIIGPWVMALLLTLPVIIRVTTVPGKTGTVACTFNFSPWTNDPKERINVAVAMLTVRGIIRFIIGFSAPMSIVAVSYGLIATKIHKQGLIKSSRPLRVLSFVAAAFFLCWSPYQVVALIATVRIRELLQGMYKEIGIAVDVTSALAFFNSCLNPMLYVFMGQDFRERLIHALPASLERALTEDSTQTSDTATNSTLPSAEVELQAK
Outline: (§1)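 FPR1-, FPR2- or FPR3-transfected HL-60 cells grown in RPMI 1640 with 10% heat-inactivated FCS, 10 mM HEPES and G418 (1 mg/mL). Cells loaded with Fluo-4 AM (1.25 µg/mL final) for 30 min at 37 °C in the dark, then 2 × 10^5 cells/well. Fluorescence (ex 485/em 538 nm) read every 5 s for 240 s at room temperature. Peak rise over baseline normalized to 5 nM fMLF (FPR1) or 5 nM WKYMVm (FPR2, FPR3). EC50 from 5–6-point nonlinear fits, three independent experiments.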

[3] = target: T2, FPR2 (Homo sapiens, UniProt P25090); assay: Ca2+ flux assay in FPR2-HL60 cells; conditions: for EC50: HL-60 cells transfected with FPR2; for Emax: read-out: FPR2-HL60 Efficacy
T2 sequence (P25090 1-351): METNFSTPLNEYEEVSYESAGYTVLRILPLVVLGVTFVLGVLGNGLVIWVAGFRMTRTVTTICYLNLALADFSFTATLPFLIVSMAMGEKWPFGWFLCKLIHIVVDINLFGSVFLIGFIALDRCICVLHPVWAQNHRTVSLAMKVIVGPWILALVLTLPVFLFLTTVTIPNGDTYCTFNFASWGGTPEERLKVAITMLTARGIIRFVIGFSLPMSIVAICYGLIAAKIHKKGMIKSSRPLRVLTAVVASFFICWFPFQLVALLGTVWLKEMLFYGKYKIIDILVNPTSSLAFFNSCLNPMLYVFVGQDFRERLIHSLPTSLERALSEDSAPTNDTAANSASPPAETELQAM
Outline: as §1

[4] = target: T3, FPR3 (Homo sapiens, UniProt P25089); assay: Ca2+ flux assay in FPR3-HL60 cells; conditions: for FPR3-HL60 Efficacy: % of the response induced by 5 nM WKYMVm
T3 sequence (P25089 1-353): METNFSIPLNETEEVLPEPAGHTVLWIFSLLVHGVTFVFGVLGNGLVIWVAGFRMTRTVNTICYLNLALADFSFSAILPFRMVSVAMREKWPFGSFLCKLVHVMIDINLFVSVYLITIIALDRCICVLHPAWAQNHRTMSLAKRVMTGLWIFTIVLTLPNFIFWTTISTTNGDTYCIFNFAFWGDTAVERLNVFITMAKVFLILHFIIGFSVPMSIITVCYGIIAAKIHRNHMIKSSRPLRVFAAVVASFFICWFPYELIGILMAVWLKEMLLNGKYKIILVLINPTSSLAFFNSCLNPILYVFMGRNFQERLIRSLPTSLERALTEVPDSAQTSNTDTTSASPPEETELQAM
Outline: as §1

[5] = test system: mouse polymorphonuclear neutrophils (mPMN); assay: Ca2+ flux assay in mouse neutrophils; conditions: for mPMN Efficacy: % of the response induced by 5 nM WKYMVm; for EC50: read-out: mPMN EC50
Outline: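 Neutrophils taken from BALB/c mouse tibia and femur bone marrow. Isolated on a 45/50/55/62/81% Percoll gradient (1600g, 30 min, 10 °C), then Histopaque 1119 to remove red cells, and kept in HBSS−. Ca2+ fluorescence (485/538 nm) monitored every 5 s for 240 s at room temperature after compound addition. Maximal change over baseline normalized to 5 nM WKYMVm. EC50 from 5–6-point nonlinear regression, three independent experiments.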

[6] = target: T4, mouse Fpr1 (Mus musculus, UniProt P33766); assay: Ca2+ flux assay in mFpr1-RBL cells; conditions: for mFpr1-RBL Efficacy: % of the response induced by 5 nM WKYMVm
T4 sequence (P33766 1-364): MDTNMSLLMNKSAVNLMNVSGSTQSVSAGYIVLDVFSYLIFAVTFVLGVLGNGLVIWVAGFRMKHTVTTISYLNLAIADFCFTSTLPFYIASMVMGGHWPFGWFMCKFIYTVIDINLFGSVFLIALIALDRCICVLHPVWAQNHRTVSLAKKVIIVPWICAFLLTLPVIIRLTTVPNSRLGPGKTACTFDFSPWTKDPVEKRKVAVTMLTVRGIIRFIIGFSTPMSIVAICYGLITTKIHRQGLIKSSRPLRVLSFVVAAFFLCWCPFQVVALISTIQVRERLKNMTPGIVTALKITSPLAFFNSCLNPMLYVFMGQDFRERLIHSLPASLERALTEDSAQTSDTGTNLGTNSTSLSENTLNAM
Outline: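 RBL-2H3 cells carrying mouse Fpr1 were grown in DMEM with 20% FBS, 10 mM HEPES and G418 (250 µg/ml). Cells were loaded with Fluo-4 AM (1.25 µg/mL final, 30 min, 37 °C, dark) and plated at 2 × 10^5 cells/well. Fluorescence (485/538 nm) was read every 5 s for 240 s at room temperature after compound addition. Maximal rise over baseline normalized to 5 nM WKYMVm. EC50 from 5–6-point nonlinear fits, three experiments.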

[7] = test system: human neutrophils; assay: Cell migration; conditions: Neutrophil, 1 h, read-out: EC50 in migration assay
Outline: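 Human neutrophils at 2 × 10^6 cells/mL in HBSS with 2% FBS, placed above a 5.0 µm polycarbonate membrane. Lower wells held test compound, DMSO (negative control) or 1 nM fMLF (positive control). Migration ran 60 min at 37 °C, 5% CO2. Migrated cells counted by ATP luminescence against neutrophil standard curves and expressed as % of spontaneous migration. EC50 from 5–6-point nonlinear fits; mean ± SD, three donors.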

[8] = target: T5, mouse Fpr2 (Mus musculus, UniProt O88536); assay: Ca2+ flux assay in mFpr2-RBL cells; conditions: for mFpr2-RBL Efficacy: % of the response induced by 5 nM WKYMVm
T5 sequence (O88536 1-351): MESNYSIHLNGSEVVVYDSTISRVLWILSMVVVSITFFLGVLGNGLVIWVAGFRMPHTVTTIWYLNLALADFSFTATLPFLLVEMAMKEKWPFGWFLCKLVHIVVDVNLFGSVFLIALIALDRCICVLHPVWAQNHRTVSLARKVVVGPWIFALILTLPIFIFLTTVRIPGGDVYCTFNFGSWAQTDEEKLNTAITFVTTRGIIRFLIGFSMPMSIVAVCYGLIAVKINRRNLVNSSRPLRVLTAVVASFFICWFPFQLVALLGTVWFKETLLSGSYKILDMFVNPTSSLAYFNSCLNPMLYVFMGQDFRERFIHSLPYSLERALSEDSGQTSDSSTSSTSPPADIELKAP
Outline: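 RBL-2H3 cells stably expressing mouse Fpr2, grown in DMEM with 20% FBS, 10 mM HEPES and G418. Fluo-4 AM loaded (1.25 µg/mL final, 30 min, 37 °C, dark) in HBSS− with HEPES, then resuspended in HBSS with HEPES at 2 × 10^5 cells/well. Fluorescence (485/538 nm) read every 5 s for 240 s at room temperature. Peak rise over baseline was taken and EC50 fitted from 5–6-point curves. Mean of three experiments.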

[9] = % of the response induced by 5 nM fMLF
[10] = Mus musculus, Polymorphonuclear neutrophil

| Molecule | FPR3-HL60 Efficacy [4] | mPMN Efficacy [5] | mFpr1-RBL Efficacy [6] | EC50 [1] | Emax [2] | Emax [3] | EC50 [4] | EC50 [7] | EC50 [2] | EC50 ([3]; FPR2-HL60 EC50, Ca2+ flux) | EC50 [5, 10] | further results |
| --- | --- | --- | --- | --- | --- | --- | --- | --- | --- | --- | --- | --- |
| 1-[(4-Bromophenylcarbamoyl)-methyl]-5-(3-methoxyphenylamino)-1,6-dihydro-3-methyl-6-oxopyridazine-4-carboxylate [Compound 20] | 75% | 100% | 50% | – | – | – | – | – | – | – | – | hPMN Efficacy [1, 9]: 155%; FPR1-HL60 Efficacy [2, 9]: 130%; EC50 ([2]; read-out: FPR1-HL60 EC50, Ca2+ flux, HL-60 cells transfected with FPR1): 600 ± 100 nM; FPR2-HL60 Efficacy ([3]; % of the response induced by 5 nM WKYMVm): 115%; EC50 ([3]; read-out: FPR2-HL60 EC50, Ca2+ flux): 3100 ± 780 nM; EC50 ([4]; read-out: FPR3-HL60 EC50, Ca2+ flux, HL-60 cells transfected with FPR3): 17100 ± 4300 nM; EC50 ([5]; Ca2+ flux, mouse bone marrow neutrophils): 1000 ± 340 nM; EC50 ([6]; read-out: mFpr1-RBL EC50, Ca2+ flux, RBL cells transfected with mouse Fpr1): 4700 ± 1300 nM |
| COc1cccc(Nc2c(C(C)=O)c(C)nn(CC(=O)Nc3ccc(Br)cc3)c2=O)c1 [Compound 8a, 2-[4-Acetyl-5-(3-methoxyphenylamino)-3-methyl-6-oxopyridazin-1(6H)-yl]-N-(4-bromophenyl)acetamide] | 150% | – | – | 36 ± 7 nM | 185% | 60% | 210 ± 44 nM | 2200 ± 510 nM | – | – | – | – |
| CCc1c(C)nn(CC(=O)Nc2ccc(Br)cc2)c(=O)c1Nc1cccc(OC)c1 [Compound 13a, N-(4-Bromophenyl)-2-[4-ethyl-5-(3-methoxyphenylamino)-3-methyl-6-oxopyridazin-1(6H)-yl]acetamide] | 35% | – | – | 340 ± 110 nM | 185% | 35% | 460 ± 14 nM | – | 180 ± 4 nM | 61 ± 22 nM | – | – |
| C=Cc1c(C)nn(CC(=O)Nc2ccc(Br)cc2)c(=O)c1Nc1cccc(OC)c1 [Compound 15, N-(4-Bromophenyl)-2-[5-(3-methoxyphenylamino)-3-methyl-6-oxo-4-vinylpyridazin-1(6H)-yl]acetamide] | 75% | 30% | – | 840 ± 180 nM | 120% | 105% | 6000 ± 2100 nM | 1200 ± 240 nM | 230 ± 70 nM | 110 ± 14 nM | 22800 ± 6400 nM | – |
| Cc1nn(CC(=O)Nc2ccc(Br)cc2)c(=O)c(N)c1C(=O)C=CN(C)C [Compound 24] | – | 50% | 55% | 9300 ± 2300 nM | 120% | 50% | – | – | 5100 ± 1700 nM | 5700 ± 2300 nM | 13500 ± 3700 nM | EC50 [6]: 6700 ± 2100 nM; EC50 [8]: 9400 ± 2700 nM; mFpr2-RBL Efficacy [8]: 65% |
| COc1cccc(Nc2c(-c3ccn(C)n3)c(C)nn(CC(=O)Nc3ccc(Br)cc3)c2=O)c1 [Compound 27a, N-(4-Bromophenyl)-2-[5-(3-methoxyphenylamino)-3-methyl-4-(1-methyl-1H-pyrazol-3-yl)-6-oxo-6H-pyridazin-1-yl]acetamide] | – | – | – | 590 ± 210 nM | 130% | 90% | – | 1100 ± 220 nM | 3600 ± 280 nM | 590 ± 180 nM | – | – |
| COc1ccc(Nc2c(-c3ccn(C)n3)c(C)nn(CC(=O)Nc3ccc(Br)cc3)c2=O)cc1 [Compound 27b, N-(4-Bromophenyl)-2-[5-(4-methoxyphenylamino)-3-methyl-4-(1-methyl-1H-pyrazol-3-yl)-6-oxo-6H-pyridazin-1-yl]acetamide] | 110% | 80% | 25% | 300 ± 44 nM | 115% | 120% | 670 ± 220 nM | 450 ± 170 nM | 4000 ± 890 nM | 35 ± 100 nM | 6000 ± 1900 nM | EC50 [6]: 18500 ± 4100 nM; EC50 [8]: 18300 ± 3800 nM; mFpr2-RBL Efficacy [8]: 35% |
